Assay results as given in publication PMC4659352 (Molecular cancer therapeutics, 2014).
*1 amine or outer side, *2 acyl side, *3 side chain or, on linkers, in order; H or OH if unused. Where a SMILES comes first, the peptide text is derived from it. [ ]: non-standard residue; d: D form. γGlu = O=C(O)[C@H](CCC(=O)[*:2])N[*:1]

Key:
human red blood cells = assay: Hemolysis assay with washed human red blood cells; assay type: cell-based; details: 1 µmol/L peptide, 2% v/v human RBC, 1 hour, 37°C
Procedure, shortened: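 Test compound was dissolved in DMSO and diluted in 1× PBS to 100, 10 and 1 µmol/L. It was incubated with washed human RBCs (2% v/v) for 1 hour at 37°C. RBCs in PBS alone served as zero lysis and 1% Triton X-100 as 100% lysis. Cells were pelleted and supernatant absorbance read at 540 nm, in triplicate.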

PC3 = assay: MTT cell viability assay, PC3; assay type: cell-based, human; details: PSMA-null PC3, standard culture conditions with 10% fetal bovine serum, 72 hours
Procedure, shortened: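 PC3 cells (about 3,000 per well) were kept in RPMI-1640 with 10% FBS, 1% pen/strep and 2 mmol/L L-glutamine at 37°C and 5% CO2. They were exposed to a concentration range of test compound for 72 hours. Viability was read by MTT, and IC50 was calculated.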

CWR22Rv1 xenografts = assay: CWR22Rv1 subcutaneous xenograft therapy study; assay type: in vivo, mouse; details: 7 mg/kg tail vein at days 0, 3, 6, 9
PC3 xenografts = details: PC3 (PSA-, PSMA-) xenograft, 7 mg/kg tail vein at days 0, 3, 6, 9
healthy nude mice = assay: Toxicity study in healthy nude mice; assay type: in vivo, mouse
LNCaP xenografts = assay: LNCaP subcutaneous xenograft therapy study; assay type: in vivo, mouse
[1] = Solubility of the propeptides at dosing; assay type: physicochemical; details: dissolved in DMSO and diluted in sterile PBS, 5% v/v DMSO
PSMA = PSMA (Homo sapiens, UniProt Q04609); assay: Protease digestion with purified recombinant PSMA monitored by MALDI-TOF; assay type: biochemical
PSMA, sequence (Q04609 whole entry): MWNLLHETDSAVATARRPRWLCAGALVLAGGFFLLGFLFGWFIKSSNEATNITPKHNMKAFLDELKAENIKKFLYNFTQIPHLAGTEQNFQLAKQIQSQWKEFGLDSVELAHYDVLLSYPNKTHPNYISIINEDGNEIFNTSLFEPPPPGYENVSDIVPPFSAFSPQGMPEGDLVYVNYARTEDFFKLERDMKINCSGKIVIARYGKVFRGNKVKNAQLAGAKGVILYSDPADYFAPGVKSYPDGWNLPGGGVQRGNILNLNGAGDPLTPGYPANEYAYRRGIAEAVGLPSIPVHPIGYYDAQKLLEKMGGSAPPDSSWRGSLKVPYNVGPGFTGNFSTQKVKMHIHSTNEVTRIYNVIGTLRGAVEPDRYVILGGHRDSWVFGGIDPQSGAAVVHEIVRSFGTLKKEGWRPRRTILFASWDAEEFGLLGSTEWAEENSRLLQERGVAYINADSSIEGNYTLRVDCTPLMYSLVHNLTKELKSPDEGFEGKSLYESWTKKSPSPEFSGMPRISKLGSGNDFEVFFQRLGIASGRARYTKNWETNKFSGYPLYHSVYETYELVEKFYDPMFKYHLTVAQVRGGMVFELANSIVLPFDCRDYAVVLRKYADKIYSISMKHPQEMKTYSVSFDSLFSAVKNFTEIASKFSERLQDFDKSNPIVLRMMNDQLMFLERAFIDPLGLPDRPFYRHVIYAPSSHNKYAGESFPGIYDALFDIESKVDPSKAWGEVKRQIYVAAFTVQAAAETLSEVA

[2] = tested on: primary and metastatic tumor models; details: intratumoral or systemic injection; ref [22], [23]; cited from earlier work
PSA = PSA substrate sequence used in PSA1 and PSA2; ref [27]; cited from earlier work
[3] = 7 mg/kg tail vein at days 0, 3, 6, 9

Compound: H-LKLLKKLLKKLLKLLDDDDDDD-OH [KLL-D7-OH]
- hemolysis at 1 µmol/L (human red blood cells): minimal hemolysis

Compound: CC(C)C[C@H](NC(=O)[C@H](CC(C)C)NC(=O)[C@@H](CCCCN)NC(=O)[C@H](CC(C)C)NC(=O)[C@H](CC(C)C)NC(=O)[C@H](CCCCN)NC(=O)[C@@H](CCCCN)NC(=O)[C@@H](CC(C)C)NC(=O)[C@H](CC(C)C)NC(=O)[C@@H](CCCCN)NC(=O)[C@H](CCCCN)NC(=O)[C@H](CC(C)C)NC(=O)[C@@H](CC(C)C)NC(=O)[C@H](CCCCN)NC(=O)[C@@H](N)CC(C)C)C(=O)N[C@@H](CCC(=O)N[C@@H](CCC(=O)N[C@@H](CCC(=O)N[C@@H](CCC(=O)N[C@@H](CCC(=O)N[C@@H](CCC(=O)N[C@@H](CCC(=O)O)C(=O)O)C(=O)O)C(=O)O)C(=O)O)C(=O)O)C(=O)O)C(=O)O [γE-KLL] (H-LK[dL]LK[dK]L[dL][dK]KLL[dK]LL[γGlu][γGlu][γGlu][γGlu][γGlu][γGlu]E-OH; N-terminus assumed)
- toxicity in PC3 (PC3): no toxicity
- Treated tumor/Control tumor (T/C) ratio at day 28 (CWR22Rv1 xenografts): 0.3
- therapeutic effect in PC3 tumors (PC3 xenografts): No therapeutic effect
- toxicity in healthy nude mice (healthy nude mice): nontoxic
- Treated tumor/Control tumor (T/C) ratio at day 28 (LNCaP xenografts; [3]): 0.3
- tumor growth compared with the saline control at day 9 (LNCaP xenografts; [3]): Inhibition of tumor growth
- tumor volume at day 28 (LNCaP xenografts; 7 mg/kg tail vein at days 0, 3, 6, 9, n = 10 mice): 220.3 ± 44.6 mm^3
- dose above which solubility issues became apparent [1]: above 10 mg/kg
- cleavage of the γ-linked glutamic acid inhibitory domain by PSMA (PSMA; 50 µg peptide, 5 µg PSMA, 4 hours, 37°C, pH 7.8, MALDI-TOF): Cleavage of γ-linked glutamic acid residues from the peptide sequence by PSMA was detected
- degradation by PSMA in the presence of EDTA (PSMA; PSMA with EDTA in the buffer, MALDI-TOF): no degradation

Compound: CC(C)C[C@H](NC(=O)[C@H](CC(C)C)NC(=O)[C@@H](CCCCN)NC(=O)[C@H](CC(C)C)NC(=O)[C@H](CC(C)C)NC(=O)[C@H](CCCCN)NC(=O)[C@@H](CCCCN)NC(=O)[C@@H](CC(C)C)NC(=O)[C@H](CC(C)C)NC(=O)[C@@H](CCCCN)NC(=O)[C@H](CCCCN)NC(=O)[C@H](CC(C)C)NC(=O)[C@@H](CC(C)C)NC(=O)[C@H](CCCCN)NC(=O)[C@@H](N)CC(C)C)C(N)=O [KLL, reference compound] (H-LK[dL]LK[dK]L[dL][dK]KLL[dK]LL-NH2)
- tumor volume by day 28 relative to the γE-KLL arm (CWR22Rv1 xenografts): double the volume of the γE-KLL–treated arm
- tumor growth compared with the saline control at day 9 (LNCaP xenografts; [3]): Inhibition of tumor growth
- effect on tumor growth [2]: inhibit the growth of primary and metastatic tumor models

Compound: SSKLQ [SSLQ, serine–serine–lysine–leucine–glutamine]
- kcat/km (PSA): 23.6 s^−1 (mol/L)^−1

Compound: H-DDDDDDDLKLLKKLLKKLLKLL-NH2 [D7-KLL-NH2]
- hemolysis at 1 µmol/L (human red blood cells): little hemolytic activity
